Data from ChEMBL document CHEMBL5058577, “EUbOPEN Chemogenomics Library 2 (Multiplex)” (2022).

Test system: U2OS
Assay: Multiplex assay against U2OS
Format: toxicity, cell-based
Conditions: human
In short: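 Per cents of healthy-nucleus cells form the tubulin, mitochondrial-mass and membrane-permeability phenotype values. Live cells were stained at seeding with Hoechst33342, BioTracker Green Microtubule Cytoskeleton Dye, MitoTracker Red and Annexin V Alexa Fluor 680. After compound addition they were imaged on a CQ1 microscope at 37°C and 5% CO2, and CellPathfinder machine-learning gating split them into Hoechst high-intensity objects or normal cells, normal cells into healthy, pyknosed or fragmented nuclei, and pyknosed cells into mitotic or apoptotic.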

[1] = 12 h, 1 µM, compound concentration 1 uM, replicate 1
[2] = 12 h, 1 µM, compound concentration 1 uM, replicate 2
[3] = 12 h, 10 µM, compound concentration 10 uM, replicate 1
[4] = 12 h, 10 µM, compound concentration 10 uM, replicate 2
[5] = 24 h, 1 µM, compound concentration 1 uM, replicate 1
[6] = 24 h, 1 µM, compound concentration 1 uM, replicate 2
[7] = 24 h, 10 µM, compound concentration 10 uM, replicate 1
[8] = 24 h, 10 µM, compound concentration 10 uM, replicate 2
[9] = 48 h, 1 µM, compound concentration 1 uM, replicate 1
[10] = 48 h, 1 µM, compound concentration 1 uM, replicate 2
[11] = 48 h, 10 µM, compound concentration 10 uM, replicate 1
[12] = 48 h, 10 µM, compound concentration 10 uM, replicate 2

## Cc1ccc(C(C)(O)c2nc3ccccc3s2)c(C)c1 (centres undefined)
[1]
  Population Apoptotic (%): 86%
  Population Fragmented Nuclei (%): 19%
  Population Healthy Nuclei (%): 70%
  Population Hoechst High Intensity Objects (%): 3%
  Population Membrane Permeable-Phenotype (%): 4%
  Population Mitochondria Different-Phenotype (%): 1%
  Population Mitotic Cells (%): 13%
  Population Normal (%): 96%
  Population Pyknosed Nuclei (%): 9%
  Population Tubulin-Different-Phenotype (%): 2%
  Total Cell Count: 249
[2]
  Population Apoptotic (%): 100%
  Population Fragmented Nuclei (%): 17%
  Population Healthy Nuclei (%): 78%
  Population Hoechst High Intensity Objects (%): 0%
  Population Membrane Permeable-Phenotype (%): 9%
  Population Mitochondria Different-Phenotype (%): 4%
  Population Mitotic Cells (%): 0%
  Population Normal (%): 99%
  Population Pyknosed Nuclei (%): 3%
  Population Tubulin-Different-Phenotype (%): 5%
  Total Cell Count: 141
[3]
  Population Apoptotic (%): 100%
  Population Fragmented Nuclei (%): 25%
  Population Healthy Nuclei (%): 67%
  Population Hoechst High Intensity Objects (%): 2%
  Population Membrane Permeable-Phenotype (%): 9%
  Population Mitochondria Different-Phenotype (%): 3%
  Population Mitotic Cells (%): 0%
  Population Normal (%): 97%
  Population Pyknosed Nuclei (%): 6%
  Population Tubulin-Different-Phenotype (%): 3%
  Total Cell Count: 234
[4]
  Population Apoptotic (%): 66%
  Population Fragmented Nuclei (%): 18%
  Population Healthy Nuclei (%): 77%
  Population Hoechst High Intensity Objects (%): 4%
  Population Membrane Permeable-Phenotype (%): 3%
  Population Mitochondria Different-Phenotype (%): 1%
  Population Mitotic Cells (%): 33%
  Population Normal (%): 95%
  Population Pyknosed Nuclei (%): 3%
  Population Tubulin-Different-Phenotype (%): 1%
  Total Cell Count: 89
[5]
  Population Apoptotic (%): 92%
  Population Fragmented Nuclei (%): 22%
  Population Healthy Nuclei (%): 69%
  Population Hoechst High Intensity Objects (%): 1%
  Population Membrane Permeable-Phenotype (%): 4%
  Population Mitochondria Different-Phenotype (%): 0%
  Population Mitotic Cells (%): 7%
  Population Normal (%): 98%
  Population Pyknosed Nuclei (%): 8%
  Population Tubulin-Different-Phenotype (%): 3%
  Total Cell Count: 327
[6]
  Population Apoptotic (%): 90%
  Population Fragmented Nuclei (%): 13%
  Population Healthy Nuclei (%): 80%
  Population Hoechst High Intensity Objects (%): 0%
  Population Membrane Permeable-Phenotype (%): 6%
  Population Mitochondria Different-Phenotype (%): 3%
  Population Mitotic Cells (%): 10%
  Population Normal (%): 99%
  Population Pyknosed Nuclei (%): 6%
  Population Tubulin-Different-Phenotype (%): 4%
  Total Cell Count: 159
[7]
  Population Apoptotic (%): 88%
  Population Fragmented Nuclei (%): 22%
  Population Healthy Nuclei (%): 71%
  Population Hoechst High Intensity Objects (%): 1%
  Population Membrane Permeable-Phenotype (%): 5%
  Population Mitochondria Different-Phenotype (%): 3%
  Population Mitotic Cells (%): 11%
  Population Normal (%): 98%
  Population Pyknosed Nuclei (%): 6%
  Population Tubulin-Different-Phenotype (%): 3%
  Total Cell Count: 272
[8]
  Population Apoptotic (%): 75%
  Population Fragmented Nuclei (%): 16%
  Population Healthy Nuclei (%): 75%
  Population Hoechst High Intensity Objects (%): 4%
  Population Membrane Permeable-Phenotype (%): 3%
  Population Mitochondria Different-Phenotype (%): 1%
  Population Mitotic Cells (%): 25%
  Population Normal (%): 95%
  Population Pyknosed Nuclei (%): 7%
  Total Cell Count: 113
[9]
  Population Apoptotic (%): 88%
  Population Fragmented Nuclei (%): 16%
  Population Healthy Nuclei (%): 74%
  Population Hoechst High Intensity Objects (%): 2%
  Population Membrane Permeable-Phenotype (%): 5%
  Population Mitochondria Different-Phenotype (%): 2%
  Population Mitotic Cells (%): 11%
  Population Normal (%): 97%
  Population Pyknosed Nuclei (%): 9%
  Population Tubulin-Different-Phenotype (%): 2%
  Total Cell Count: 442
[10]
  Population Apoptotic (%): 94%
  Population Fragmented Nuclei (%): 15%
  Population Healthy Nuclei (%): 76%
  Population Hoechst High Intensity Objects (%): 3%
  Population Membrane Permeable-Phenotype (%): 6%
  Population Mitochondria Different-Phenotype (%): 3%
  Population Mitotic Cells (%): 5%
  Population Normal (%): 96%
  Population Pyknosed Nuclei (%): 8%
  Population Tubulin-Different-Phenotype (%): 5%
  Total Cell Count: 215
[11]
  Population Apoptotic (%): 96%
  Population Fragmented Nuclei (%): 23%
  Population Healthy Nuclei (%): 69%
  Population Hoechst High Intensity Objects (%): 2%
  Population Membrane Permeable-Phenotype (%): 6%
  Population Mitochondria Different-Phenotype (%): 1%
  Population Mitotic Cells (%): 3%
  Population Normal (%): 97%
  Population Pyknosed Nuclei (%): 7%
  Population Tubulin-Different-Phenotype (%): 4%
  Total Cell Count: 365
[12]
  Population Apoptotic (%): 85%
  Population Fragmented Nuclei (%): 11%
  Population Healthy Nuclei (%): 83%
  Population Hoechst High Intensity Objects (%): 5%
  Population Membrane Permeable-Phenotype (%): 5%
  Population Mitotic Cells (%): 14%
  Population Normal (%): 94%
  Population Pyknosed Nuclei (%): 5%
  Total Cell Count: 147
